Sampled rows, rich in hits. Any-hit rate of the full collection: about 3.2%.
SMARCA2 act: increases SMARCA2 function in MMTV reporter cells. activation, % at 9.1 µM. MG213 cells, MMTV-luciferase reporter, dexamethasone, overnight. actives 1% (n = 370,000). AID 652017; in the data active = activation above about 7.8%;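 note: 0% = vehicle wells and 100% = reference activator wells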
GASC-1 inh: inhibitors of human GASC-1 (JMJD2C) demethylase. Q9H3R0. GST-JMJD2C(1-420) H3K9me3 demethylation, DELFIA europium. inhibition, % at 2.35 µM. actives 0.069% (n = 330,000). AID 2099;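 active = more than half of a compound's replicate wells show inhibition beyond 50%, single wells judged on their own value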;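 note: signal counts dimethyl H3K9 product captured on neutravidin plate; 0% = median of DMSO wells and 100% = 0.3 times that DMSO median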
NR2E3 ag-1: activates human photoreceptor nuclear receptor NR2E3. Q9Y5X4. GST-NR2E3/biotin-RetCOR TR-FRET, 1536-well. inhibition of corepressor binding, % at 4.78 µM. actives 0.12% (n = 320,000);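 active = percent inhibition above the cutoff of mean plus 3 SD of all tested compounds, set per screening campaign, cut at about 20% in these data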;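 note: 0% = DMSO wells and 100% = biotin wells as full block of FRET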
Target sequence (Q9Y5X4 whole entry, looked up): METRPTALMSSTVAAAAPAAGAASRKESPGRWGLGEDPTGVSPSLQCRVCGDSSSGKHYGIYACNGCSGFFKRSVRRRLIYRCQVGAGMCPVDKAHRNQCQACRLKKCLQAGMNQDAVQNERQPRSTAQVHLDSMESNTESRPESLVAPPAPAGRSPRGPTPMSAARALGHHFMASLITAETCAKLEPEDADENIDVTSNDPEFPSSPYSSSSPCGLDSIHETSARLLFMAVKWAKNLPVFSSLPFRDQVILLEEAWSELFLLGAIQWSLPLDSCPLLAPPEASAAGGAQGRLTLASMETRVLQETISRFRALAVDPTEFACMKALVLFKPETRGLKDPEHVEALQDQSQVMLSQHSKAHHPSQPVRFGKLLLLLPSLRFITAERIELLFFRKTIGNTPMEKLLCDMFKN
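Format: 1536-well format; test system: GST-NR2E3 and biotin-RetCOR proteins; read-out basis: percent inhibition of TR-FRET ratio; timing: 5 h incubation at 4 °C; detection: time-resolved FRET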
DAX1 inh-1: inhibits human nuclear receptor DAX1; actives 0.99% (n = 340,000); P51843; HEK293 Gal4-DAX1 luciferase reporter, luminescence; AID 504766; inhibition, % at 6.75 µM;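 active = inhibition above the mean over all tested compounds plus 3 SD, cut at about 4.2% in these data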;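 note: 0% = DAX1-transfected cells with DMSO and 100% = empty-vector control cells with DMSO; inhibition shows as a rise in luminescence from relieved DAX1 repression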
DAX1 inh-2: blocks DAX1 repression of SF-1 activated StAR promoter | HEK293T StAR-luciferase reporter, SF-1/DAX-1 repression relief | inhibition, % at 6.8 µM | actives 1.1% (n = 370,000) | AID 652010;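 active = inhibition above the mean over all tested compounds plus 3 SD, cut at about 3.6% in these data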;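 note: 0% = DAX-1 cells with DMSO and 100% = cells lacking DAX-1 with DMSO; higher inhibition means more luminescence from relief of DAX-1 repression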
NR2E3 ag-2: activates human NR2E3 receptor; inhibition of corepressor binding, % at 3.98 µM; actives 0.35% (n = 360,000); AID 602229; Q9Y5X4; CHO-S Gal4-NCOR/VP16-NR2E3 two-hybrid, luciferase;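 active = inhibition above the mean of all tested compounds plus 3 SD, cut at about 70% in these data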;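 note: 0% = DMSO with NR2E3 transfected cells and 100% = cells lacking NR2E3 construct; higher means lower luciferase signal from less NR2E3 corepressor binding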
An asterisk follows results filed as active; . = no result given.

SMILES	SMARCA2 act	GASC-1 inh	NR2E3 ag-1	DAX1 inh-1	DAX1 inh-2	NR2E3 ag-2
CCC(C)(C)C(=O)Nc1nnc(CCc2ccccc2)s1	4	6	3	4.7*	1	-116
N/C(=N\OC(=O)c1ccc(Cl)c(Cl)c1)c1ccccn1	7	-4	-3	0	4.2*	-149
COC(=O)[C@]12C[C@H](CC(=O)N3CCCC3)C(=O)N(Cc3cccc4ccccc34)C1=C[C@H](C(C)C)O[C@@H]2C1CC1	-2	.	.	.	-1	.
CCn1c(=O)n(CC(=O)N2CCCN(Cc3ccccc3)CC2)c(=O)c2ccccc21	-5	.	.	.	1	.
O=C1OC(COCC#Cc2ccccc2)CN1c1ccccc1 (stereo not drawn)	2	.	.	0	-1	-15
O=C(NC1CCCCN(Cc2cccc(Cl)c2)C1=O)C1CCCCC1 (stereo not drawn)	-2	.	.	.	0	.
Cc1ccc(S(=O)(=O)Nc2ccc(-c3nc4ccc(C)cc4s3)cc2)cc1	1	-26	-5	-1	0	-21
O=S(=O)(NCCCc1ccccc1)c1ccc(F)c(F)c1	-1	-3	0	4.8*	0	-24
Cc1ccc(Oc2ccc(NC(=O)CCC(=O)OCC(=O)c3cccs3)cc2)cc1C	0	-8	2	4.5*	-1	-38
CC(=O)c1ccc([C@H](O)[C@@H](C(=O)N(C)c2ccccc2)C2CC2)cc1	-2	.	.	.	-1	.
O=C(c1ccccc1)c1cccc[n+]1[O-]	1	17	3	6.2*	0	-47
O=C(NC1CCCCN(Cc2cccc(F)c2)C1=O)c1ccc2ccccc2c1 (stereo not drawn)	1	.	.	.	0	.
Cc1cc(C(=O)Nc2ccc(Br)cc2)cs1	1	-1	-1	1	3.9*	-28
Cc1ccc(NC2=C/C(=N\S(=O)(=O)c3cccs3)c3ccccc3C2=O)c(C)c1	.	8	7	-6	.	108*
COc1ccc(OC)c(S(=O)(=O)N(CC(=O)NC2CCC(C)CC2)c2cc(C)cc(C)c2)c1 (stereo not drawn)	0	.	.	.	1	.
COc1ccc(C=Nn2c(-c3ccc(F)cc3)n[nH]c2=S)c(OC)c1OC	-2	.	.	.	-1	.
Cc1cccc(NC(=O)c2n[nH]c([N+](=O)[O-])c2Br)c1C	1	8	1	0	3.6*	-133
Cc1cc(OCc2cc(C(=O)N3CCN(CC4CC4)CC3)no2)cc(C)c1Cl	-1	.	-1	1	0	-19
COc1ccc(/C=C2\Oc3cc(OCC(=O)N4CCC[C@H]4C(=O)O)ccc3C2=O)c(OC)c1	.	6	-5	6.7*	.	-64
O=P(Cc1ccncc1)(c1ccccc1)c1ccccc1	0	14	-2	5.9*	0	-2
COc1ccc(S[C@]2(C(=O)N3CCN(c4ncccn4)CC3)CC(=O)N(c3ccsc3)[C@@H]2c2ccc(OC)cc2)cc1	1	.	.	.	-1	.
COc1ccc(/C(C)=N/NC(=O)c2ccccc2N)cc1	7.9*	-2	1	1	1	-88
COc1ccc(N=Cc2c(O)[nH]c3ccccc23)cc1	1	11	-6	1	4.2*	-121
O=C(COc1ccccc1)NCC(=O)N/N=C/c1ccc(O)cc1O	-2	-5	-2	7.1*	-1	-23
O=C(COC(=O)c1c[nH]c2ccccc12)NCc1ccccc1	-1	.	.	4.7*	0	-7
SMILES	SMARCA2 act	GASC-1 inh	NR2E3 ag-1	DAX1 inh-1	DAX1 inh-2	NR2E3 ag-2
Cc1ccc(NC(=O)CCNC(=O)c2ccccc2Cl)cc1S(=O)(=O)N1CCCCCC1	-3	-1	0	-1	-2	5
O=C(C1CCCN(S(=O)(=O)c2ccccc2F)C1)N1CCN(Cc2ccccc2)CC1 (stereo not drawn)	0	.	.	.	-1	.
Cc1ccc(COc2ccc(/C=N/O)cc2)cc1	5	0	0	5.5*	2	-184
CN1C(=O)c2cc(NC(=O)Nc3ccccc3)ccc2OC[C@H]2O[C@@H](CC(=O)NCc3ccc(-c4ccccc4)cc3)CC[C@@H]21	-4	.	.	.	0	.
COc1ccc(S(=O)(=O)Nc2ccc(C)cn2)cc1	0	-3	-3	4.6*	0	10
CCOc1ccc2nc(SC(C)C(N)=O)[nH]c2c1 (stereo not drawn)	7.9*	-4	3	3	1	11
Cc1cccc(NC(=S)NNc2ncc(C(F)(F)F)cc2Cl)c1	-7	3	1	1	-2	-16
Nc1nonc1-n1nnc(C(=O)N/N=C/c2cccc(F)c2)c1CN1CCCC1	-1	-3	0	2	-1	-3
O=C(NN=C1CCCC1)c1cccs1	3	-4	-2	3	4.4*	-121
COc1ccc(CNC(=O)C2CC(C)=C(C)CC2C(=O)O)cc1OC (stereo not drawn)	-2	4	2	4.5*	1	-6
N#Cc1cc(-c2ccccc2)nnc1Sc1ccccc1	1	102*	-1	2	-1	-1
CCc1ccc(NC(=O)CSc2nnc(Cc3cccn3C)n2-c2ccc(OC)cc2)cc1	0	11	2	4.7*	1	-19
CCOC(=O)C1=C(COC(=O)c2cccc(N(C)C)c2)NC(=O)NC1C (stereo not drawn)	5	11	-3	0	4.2*	-85
CCN1C(=O)c2cccc3c(S(=O)(=O)Nc4ccccn4)ccc1c23	-4	18	-3	6.7*	1	-22
CCOC(=O)N1CCN(C(=O)C[C@@H]2C(=O)N(CCc3ccc(Cl)cc3)/C3=C/CCCCC[C@@]32C(=O)OCC)CC1	-3	.	.	.	-1	.
Oc1ccc(-c2n[nH]c(C(F)(F)F)c2-c2ccccc2)c(O)c1	-6	9	1	.	-3	76*
O=C1NCC(CN(c2ccccc2)c2ccccc2)O1 (stereo not drawn)	-4	-6	-2	6.7*	-1	2
CCOC(=O)[C@@]12CN(C(=O)OC(C)(C)C)CC=C1N(Cc1ccc(OC)cc1)C(=O)[C@H]2CC(=O)N1CCN(C(=O)c2ccco2)CC1	-3	.	.	.	0	.
COCC(=O)N(C[C@H]1[C@H](c2ccccc2)[C@@H](CO)N1C(=O)NC(C)C)C(C)C	-2	.	.	.	0	.
Cc1ccccc1OCc1csc(N)n1	-6	-10	2	1	1	-25
O=C(O)C1CCC(Cn2c(SCc3cc(=O)n4ccccc4n3)nc3ccsc3c2=O)CC1 (stereo not drawn)	2	0	2	5.0*	0	-2
CN(C)c1cccc2c1c(NC(=O)c1ccc(Cl)cc1)nn2C	-3	3	2	5.7*	-1	-17
Cc1cc(C)cc(N(CC(=O)NC2CCC(C)CC2)S(=O)(=O)c2ccc(C)c(C)c2)c1 (stereo not drawn)	1	.	.	.	2	.

Screening data: PubChem BioAssay, several laboratories
